The record followed here is ChEMBL document CHEMBL3102806, “1,2,4-Triazole/oxime hybrids as new strategy for nitric oxide donors: Synthesis, anti-inflammatory, ulceroginicity and antiproliferative activities” (Eur J Med Chem, 2014).

One data set relates to OVCAR-8. The data set is described as follows: Growth inhibition of human OVCAR8 cells assessed as cell growth at 10^-5 M after 48 hrs by sulforhodamine B assay relative to control. Format: functional. Conditions: OVCAR-8, 48 h, read-out: Activity; call rule not given here. Summed up:
(§1)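 NCI primary screen, one-dose format across about 60 human tumour cell lines. Single addition at 10^-5 M with 48 h incubation; SRB protein-binding dye end point read spectrophotometrically. Reported as percent growth of treated cells versus untreated controls.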
In general terms: Sulforhodamine B stains cellular protein and so reports cell mass.

Another data set deals with 786-0. The experiment in a line: Growth inhibition of human 786-0 cells assessed as cell growth at 10^-5 M after 48 hrs by sulforhodamine B assay relative to control. Format: functional. Particulars: 786-0, 48 h, read-out: Activity. The essentials: (§2)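 NCI ~60 human tumour cell line screen. Single concentration of 10^-5 M added to cultures for 48 h. End point by sulforhodamine B protein staining read spectrophotometrically. Percent growth relative to untreated control cells.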

For a further data set, the system named is A549. The experiment in a line: Growth inhibition of human A549/ATCC cells assessed as cell growth at 10^-5 M after 48 hrs by sulforhodamine B assay relative to control. Format: functional. Particulars: A549, 48 h, read-out: Activity. Summed up: as §2
For another data set, the system named is K562. The data set is described as follows: Growth inhibition of human K562 cells assessed as cell growth at 10^-5 M after 48 hrs by sulforhodamine B assay relative to control. Format: functional. Particulars: K562, 48 h, read-out: Activity. Summed up:
as §2

For a further data set, the system named is HOP-62. The data set is described as follows: Growth inhibition of human HOP62 cells assessed as cell growth at 10^-5 M after 48 hrs by sulforhodamine B assay relative to control. Format: functional. Conditions: HOP-62, 48 h, read-out: Activity. Summed up:
as §2

The next data set has as its system MCF7. The data set is described as follows: Growth inhibition of human MCF7 cells assessed as cell growth at 10^-5 M after 48 hrs by sulforhodamine B assay relative to control. Conditions: MCF7, 48 h, read-out: Activity. Format: functional. Summed up: as §1
A further data set relates to MOLT-4. The data set is described as follows: Growth inhibition of human MOLT4 cells assessed as cell growth at 10^-5 M after 48 hrs by sulforhodamine B assay relative to control. It is filed as functional. Conditions: MOLT-4, 48 h, read-out: Activity. Summed up: as §1
The test system of another data set is CCRF-CEM. The data set is described as follows: Growth inhibition of human CCRF-CEM cells assessed as cell growth at 10^-5 M after 48 hrs by sulforhodamine B assay relative to control. It is filed as functional. Conditions: read-out: Activity. The essentials:
as §2

The nature of data set [1]: Growth inhibition of human NCI-ADR-RES cells assessed as cell growth at 10^-5 M after 48 hrs by sulforhodamine B assay relative to control. Format: functional. Particulars: read-out: Activity. Summed up:
as §1

In the next data set the test system is KM12. The data set is described as follows: Growth inhibition of human KM12 cells assessed as cell growth at 10^-5 M after 48 hrs by sulforhodamine B assay relative to control. It is filed as functional. Conditions: KM12, 48 h, read-out: Activity. The essentials:
as §1

Another data set relates to TK-10. The experiment in a line: Growth inhibition of human TK10 cells assessed as cell growth at 10^-5 M after 48 hrs by sulforhodamine B assay relative to control. It is filed as functional. Conditions: TK-10, 48 h, read-out: Activity. Summed up: (§3)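 NCI primary screen across about 60 human tumour cell lines. Single dose of 10^-5 M, cultures incubated 48 h, end point by sulforhodamine B protein staining read spectrophotometrically. Results are given as percent growth of treated cells relative to untreated control cells.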

The test system of a further data set is U-251. The experiment in a line: Growth inhibition of human U251 cells assessed as cell growth at 10^-5 M after 48 hrs by sulforhodamine B assay relative to control. It is filed as functional. Particulars: U-251, 48 h, read-out: Activity. Summed up:
as §3

Another data set relates to NCI-H23. The data set is described as follows: Growth inhibition of human NCI-H23 cells assessed as cell growth at 10^-5 M after 48 hrs by sulforhodamine B assay relative to control. Format: functional. Conditions: NCI-H23, 48 h, read-out: Activity. Summed up:
as §1

The test system of another data set is MDA-MB-231. The data set is described as follows: Growth inhibition of human MDA-MB-231 cells assessed as cell growth at 10^-5 M after 48 hrs by sulforhodamine B assay relative to control. It is filed as functional. Particulars: MDA-MB-231, 48 h, read-out: Activity. Summed up: as §1
Another data set has as its system HL-60(TB). The data set is described as follows: Growth inhibition of human HL-60(TB) cells assessed as cell growth at 10^-5 M after 48 hrs by sulforhodamine B assay relative to control. Format: functional. Particulars: HL-60, 48 h, read-out: Activity. The essentials:
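NCI primary screen across about 60 human tumour cell lines. Single dose of 10^-5 M, 48 h incubation, sulforhodamine B protein-dye end point read spectrophotometrically. Reported as percent growth of treated cells versus untreated control cells.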

The nature of data set [2]: Induction of nitric oxide release in phosphate buffer at 10^-4 M at pH 7.4 after 6 hrs by Griess colorimetric method in presence of N-acetylcysteine. It is filed as physicochemical. Particulars: pH 7.4, 6 h, 100 µM. The essentials:
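Final drug concentration 10^-4 M, added from DMF into 1:1 50 mM phosphate buffer (pH 7.4)/MeOH containing 5 × 10^-4 M N-acetylcysteine, at 37 °C. Nitrite read with Griess reagent after 10 min at room temperature, absorbance at 546 nm. Calibration with sodium nitrite standards (10–80 nmol/ml). Reported as mol NO per mol, n = 4 reaction mixtures.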
In general terms: The Griess reaction detects nitrite, a stable product of nitric oxide.

The test system of data set [3] is SR. The experiment in a line: Growth inhibition of human SR cells assessed as cell growth at 10^-5 M after 48 hrs by sulforhodamine B assay relative to control. It is filed as functional. Conditions: read-out: Activity. The essentials: as §3
A further data set relates to MDA-MB-435. The experiment in a line: Growth inhibition of human MDA-MB-435 cells assessed as cell growth at 10^-5 M after 48 hrs by sulforhodamine B assay relative to control. It is filed as functional. Particulars: MDA-MB-435, 48 h, read-out: Activity. Summed up: as §1
A further data set relates to UACC-62. The experiment in a line: Growth inhibition of human UACC62 cells assessed as cell growth at 10^-5 M after 48 hrs by sulforhodamine B assay relative to control. It is filed as functional. Particulars: UACC-62, 48 h, read-out: Activity. Summed up:
as §3

Data set [4] can be described thus: Induction of nitric oxide release in HCl buffer at 10^-4 M at pH 1 after 1 hr by Griess colorimetric method in presence of N-acetylcysteine. Format: physicochemical. Conditions: pH 1, 1 h, 100 µM. The essentials: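 Same Griess nitrite procedure at 10^-4 M final drug with N-acetylcysteine at 37 °C, but with 0.1 N HCl (pH 1) in place of the pH 7.4 phosphate buffer. Absorbance at 546 nm against a sodium nitrite calibration curve.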

A further data set deals with Rattus norvegicus. The data set is described as follows: Ulcerogenic activity in albino rat carrageenan-induced paw edema model assessed as ulcer index at 0.28 mmol/kg, po (reference value: 0.60 +/- 0.05). Format: toxicity, organism-based. Conditions: in vivo. The essentials: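 Rats given the compound orally at 0.28 mmol/kg, suspended in 0.5% aqueous CMC; vehicle-only control, n = 4 per group. Gastric ulcers graded by area: I (<1 mm²), II (1–3 mm²), III (>3 mm²). Ulcer index = 1×(level I count) + 2×(level II) + 3×(level III). Mean ± SEM, one-way ANOVA versus control.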

The subject of data set [5] is SR. The experiment in a line: Growth inhibition of human SR cells after 48 hrs by sulforhodamine B assay. It is filed as functional. The essentials:
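NCI 60-cell-line panel, five-dose run at 10-fold dilutions from 10^-4 to 10^-8 M, 48 h continuous exposure. Viability by SRB protein stain. Percent growth is taken from time-zero, untreated-control and treated absorbances. GI50 is the concentration giving a 50% lower net protein increase than in control cells. TGI is taken at Ti = Tz, LC50 at a 50% loss of initial protein.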

For the compound `C/C(=N\O)c1ccc(NC(=O)CSc2nnc(-c3ccccc3)n2-c2ccccc2)cc1`, the growth at 10 µM came out at 90.8% with OVCAR-8; 92.7% in the data set on 786-0; 81.9% in the data set on A549; 95.8% in the data set with K562; 64.7% in the data set with HOP-62; 62.5% in the data set with MCF7. Besides, the growth at 10 µM in the data set with MOLT-4 is 95.2%; with CCRF-CEM, 92%; in data set [1] it was 39.3%; in the data set with KM12, 83.1%; in the data set with TK-10 it was 73.7%; in the data set on U-251, 63.6%. The growth at 10 µM in the data set with NCI-H23 is 76.6%; in the data set on MDA-MB-231, 20.9%; in the data set on HL-60(TB) it was 90.4%; in the data set on SR [3], 106%; in the data set on MDA-MB-435, 118%; in the data set with UACC-62, 76.7%. The figures for the Activity in data set [2] and in data set [4] were 0.16 mol/mol and “Not Active”, respectively. Besides, the UI in the data set on Rattus norvegicus was determined as 0.95.
With `COc1ccc(-c2nnc(SCC(=O)Nc3ccc(/C(C)=N/O)cc3)n2-c2ccccc2)cc1OC`, the growth at 10 µM was 42.8% in the data set on OVCAR-8; 64.5% in the data set on 786-0; 70.7% in the data set on A549; 105% in the data set on K562; -26.4% with HOP-62; 69.2% in the data set with MCF7. For the same compound, the growth at 10 µM in the data set on MOLT-4 was 91.7%; with CCRF-CEM, 98.5%; in data set [1] it was 90.6%; in the data set on KM12 it was 106%; in the data set with TK-10, 41.1%; in the data set with U-251, 34.4%. For the same compound, the growth at 10 µM came to 68.8% with NCI-H23; 47.9% in the data set with MDA-MB-231; 77.3% in the data set with HL-60(TB); 95.4% in the data set on SR [3]; 104% in the data set on MDA-MB-435; 82.8% in the data set with UACC-62. Moreover, the Activity in [2] is listed as 0.31 mol/mol; in [4], “Not Active”. Moreover, the GI50 – broadly, the concentration giving 50% growth inhibition – with SR [5] is > 100 µM. Moreover, the TGI (usually the concentration giving total growth inhibition) in the data set on SR [5] was > 100 µM. The CC50 in the data set on SR [5] (read-out: LC50 (the source's name)) was > 100 µM. Moreover, the UI in the data set on Rattus norvegicus is reported as 1.11.
